# Test results reported in ChEMBL document CHEMBL5303300, “EUbOPEN Chemogenomics Library - Multiplex” (2023).
# Several values for one entry are separate records, joined by “and”; a condition that tells them apart may be missing. Equal values may be shown once.
# Tested on: U2OS
# Assay: Multiplex assay against U2OS
# Type: toxicity, cell-based
# Conditions: human, number of replicates 2
# How it was run: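 Four dyes were applied at seeding to live cells: Hoechst33342, BioTracker Green Microtubule Cytoskeleton Dye, MitoTracker Red and Annexin V Alexa Fluor 680. Imaging after compound addition used a CQ1 microscope at 37°C and 5% CO2. CellPathfinder machine-learning gating then sorted cells into Hoechst high-intensity objects or normal cells, normal cells into healthy, pyknosed or fragmented nuclei, and pyknosed cells into mitotic or apoptotic, with tubulin, mitochondrial-mass and membrane-permeability phenotypes given as per cents of healthy-nucleus cells.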
# [1] = 12 h, 1 µM, compound concentration 1 uM
# [2] = 12 h, 10 µM, compound concentration 10 uM
# [3] = 24 h, 1 µM, compound concentration 1 uM
# [4] = 24 h, 10 µM, compound concentration 10 uM
# [5] = 48 h, 1 µM, compound concentration 1 uM
# [6] = 48 h, 10 µM, compound concentration 10 uM
structure (smiles),measurement,setting,value
CN[C@@H]1CC[C@@H](c2ccc(Cl)c(Cl)c2)c2ccccc21.Cl,Population Apoptotic (%),[1],66% and 62%
same,Population Fragmented Nuclei (%),[1],4% and 9%
same,Population Healthy Nuclei (%),[1],82% and 78%
same,Population Hoechst High Intensity Objects (%),[1],0%
same,Population Membrane Permeable-Phenotype (%),[1],4% and 9%
same,Population Mitotic Cells (%),[1],33% and 37%
same,Population Normal (%),[1],100%
same,Population Pyknosed Nuclei (%),[1],13% and 12%
same,Population Tubulin-Different-Phenotype (%),[1],52% and 43%
same,Population Apoptotic (%),[2],83% and 60%
same,Population Healthy Nuclei (%),[2],33% and 57%
same,Population Hoechst High Intensity Objects (%),[2],0%
same,Population Membrane Permeable-Phenotype (%),[2],30%
same,Population Mitochondria Different-Phenotype (%),[2],53% and 50%
same,Population Mitotic Cells (%),[2],16% and 40%
same,Population Normal (%),[2],100%
same,Population Pyknosed Nuclei (%),[2],30% and 32%
same,Population Tubulin-Different-Phenotype (%),[2],84% and 73%
same,Population Apoptotic (%),[3],60% and 71%
same,Population Fragmented Nuclei (%),[3],1% and 7%
same,Population Healthy Nuclei (%),[3],84% and 81%
same,Population Hoechst High Intensity Objects (%),[3],0%
same,Population Membrane Permeable-Phenotype (%),[3],2% and 1%
same,Population Mitochondria Different-Phenotype (%),[3],6% and 1%
same,Population Mitotic Cells (%),[3],39% and 28%
same,Population Normal (%),[3],100%
same,Population Pyknosed Nuclei (%),[3],14% and 10%
same,Population Tubulin-Different-Phenotype (%),[3],63% and 33%
same,Population Apoptotic (%),[4],90% and 75%
same,Population Hoechst High Intensity Objects (%),[4],0%
same,Population Membrane Permeable-Phenotype (%),[4],42% and 33%
same,Population Mitochondria Different-Phenotype (%),[4],100% and 63%
same,Population Mitotic Cells (%),[4],10% and 25%
same,Population Normal (%),[4],100%
same,Population Pyknosed Nuclei (%),[4],50% and 35%
same,Population Tubulin-Different-Phenotype (%),[4],100% and 75%
same,Population Apoptotic (%),[5],85% and 52%
same,Population Fragmented Nuclei (%),[5],2%
same,Population Healthy Nuclei (%),[5],85% and 76%
same,Population Hoechst High Intensity Objects (%),[5],0%
same,Population Membrane Permeable-Phenotype (%),[5],1%
same,Population Mitochondria Different-Phenotype (%),[5],3% and 1%
same,Population Normal (%),[5],99% and 100%
same,Population Pyknosed Nuclei (%),[5],11% and 20%
same,Population Tubulin-Different-Phenotype (%),[5],72% and 37%
same,Population Apoptotic (%),[6],88% and 79%
same,Population Fragmented Nuclei (%),[6],31% and 16%
same,Population Hoechst High Intensity Objects (%),[6],0%
same,Population Membrane Permeable-Phenotype (%),[6],40% and 45%
same,Population Mitochondria Different-Phenotype (%),[6],60% and 65%
same,Population Mitotic Cells (%),[6],11% and 20%
same,Population Normal (%),[6],100%
same,Population Pyknosed Nuclei (%),[6],57% and 37%
same,Population Tubulin-Different-Phenotype (%),[6],100% and 74%
CCn1c(-c2nonc2N)nc2cncc(C(=O)N3CC[C@H](N)C3)c21.Cl,Population Apoptotic (%),[1],50% and 90%
same,Population Fragmented Nuclei (%),[1],13% and 3%
same,Population Healthy Nuclei (%),[1],73% and 87%
same,Population Hoechst High Intensity Objects (%),[1],0%
same,Population Membrane Permeable-Phenotype (%),[1],0% and 1%
same,Population Mitochondria Different-Phenotype (%),[1],4% and 0%
same,Population Normal (%),[1],100%
same,Population Pyknosed Nuclei (%),[1],13% and 9%
same,Population Tubulin-Different-Phenotype (%),[1],72% and 77%
same,Population Apoptotic (%),[2],75% and 35%
same,Population Healthy Nuclei (%),[2],69% and 78%
same,Population Hoechst High Intensity Objects (%),[2],0%
same,Population Membrane Permeable-Phenotype (%),[2],5% and 0%
same,Population Mitochondria Different-Phenotype (%),[2],0%
same,Population Mitotic Cells (%),[2],25% and 64%
same,Population Normal (%),[2],100%
same,Population Pyknosed Nuclei (%),[2],8% and 16%
same,Population Tubulin-Different-Phenotype (%),[2],67% and 87%
same,Population Apoptotic (%),[3],80% and 96%
same,Population Fragmented Nuclei (%),[3],5% and 3%
same,Population Healthy Nuclei (%),[3],80% and 87%
same,Population Hoechst High Intensity Objects (%),[3],0%
same,Population Membrane Permeable-Phenotype (%),[3],7% and 0%
same,Population Mitochondria Different-Phenotype (%),[3],3% and 1%
same,Population Normal (%),[3],100%
same,Population Pyknosed Nuclei (%),[3],14% and 9%
same,Population Tubulin-Different-Phenotype (%),[3],71% and 79%
same,Population Apoptotic (%),[4],55% and 57%
same,Population Fragmented Nuclei (%),[4],17% and 8%
same,Population Healthy Nuclei (%),[4],67% and 77%
same,Population Hoechst High Intensity Objects (%),[4],0%
same,Population Membrane Permeable-Phenotype (%),[4],2% and 3%
same,Population Mitochondria Different-Phenotype (%),[4],0% and 1%
same,Population Mitotic Cells (%),[4],44% and 42%
same,Population Normal (%),[4],100%
same,Population Pyknosed Nuclei (%),[4],15% and 14%
same,Population Tubulin-Different-Phenotype (%),[4],79% and 89%
same,Population Apoptotic (%),[5],60% and 82%
same,Population Healthy Nuclei (%),[5],71% and 89%
same,Population Hoechst High Intensity Objects (%),[5],0%
same,Population Membrane Permeable-Phenotype (%),[5],7% and 1%
same,Population Mitochondria Different-Phenotype (%),[5],2% and 0%
same,Population Mitotic Cells (%),[5],40% and 17%
same,Population Normal (%),[5],100%
same,Population Pyknosed Nuclei (%),[5],9% and 6%
same,Population Tubulin-Different-Phenotype (%),[5],76% and 81%
same,Population Apoptotic (%),[6],75% and 74%
same,Population Fragmented Nuclei (%),[6],15% and 5%
same,Population Healthy Nuclei (%),[6],69% and 79%
same,Population Hoechst High Intensity Objects (%),[6],0%
same,Population Membrane Permeable-Phenotype (%),[6],3% and 4%
same,Population Mitochondria Different-Phenotype (%),[6],0%
same,Population Mitotic Cells (%),[6],25%
same,Population Normal (%),[6],100% and 99%
same,Population Pyknosed Nuclei (%),[6],15%
same,Population Tubulin-Different-Phenotype (%),[6],68% and 91%
CC1=C(C)C(=O)C(C(C)(C)CC(=O)N(CCCCSC[C@H]2O[C@@H](n3cnc4c(N)ncnc43)[C@H](O)[C@@H]2O)Cc2cccc(-c3ccc(Cl)cc3)c2)=C(C)C1=O,Population Apoptotic (%),[1],33% and 50%
same,Population Fragmented Nuclei (%),[1],4% and 7%
same,Population Healthy Nuclei (%),[1],85% and 72%
same,Population Hoechst High Intensity Objects (%),[1],0%
same,Population Membrane Permeable-Phenotype (%),[1],5% and 6%
same,Population Mitochondria Different-Phenotype (%),[1],4% and 0%
same,Population Mitotic Cells (%),[1],66% and 50%
same,Population Normal (%),[1],99% and 100%
same,Population Pyknosed Nuclei (%),[1],10% and 20%
same,Population Tubulin-Different-Phenotype (%),[1],57% and 34%
same,Population Apoptotic (%),[2],75% and 58%
same,Population Fragmented Nuclei (%),[2],8% and 4%
same,Population Healthy Nuclei (%),[2],69% and 79%
same,Population Hoechst High Intensity Objects (%),[2],0%
same,Population Membrane Permeable-Phenotype (%),[2],16% and 24%
same,Population Mitochondria Different-Phenotype (%),[2],40% and 33%
same,Population Mitotic Cells (%),[2],25% and 41%
same,Population Normal (%),[2],100%
same,Population Pyknosed Nuclei (%),[2],22% and 16%
same,Population Tubulin-Different-Phenotype (%),[2],96% and 86%
same,Population Apoptotic (%),[3],53% and 77%
same,Population Fragmented Nuclei (%),[3],2% and 6%
same,Population Healthy Nuclei (%),[3],89% and 77%
same,Population Hoechst High Intensity Objects (%),[3],0%
same,Population Membrane Permeable-Phenotype (%),[3],3% and 4%
same,Population Mitochondria Different-Phenotype (%),[3],4% and 6%
same,Population Mitotic Cells (%),[3],46% and 22%
same,Population Normal (%),[3],99% and 100%
same,Population Pyknosed Nuclei (%),[3],7% and 15%
same,Population Tubulin-Different-Phenotype (%),[3],66% and 42%
same,Population Apoptotic (%),[4],87% and 79%
same,Population Healthy Nuclei (%),[4],53% and 70%
same,Population Hoechst High Intensity Objects (%),[4],0%
same,Population Membrane Permeable-Phenotype (%),[4],50% and 23%
same,Population Mitochondria Different-Phenotype (%),[4],42% and 45%
same,Population Mitotic Cells (%),[4],12% and 20%
same,Population Normal (%),[4],100% and 99%
same,Population Pyknosed Nuclei (%),[4],30% and 25%
same,Population Tubulin-Different-Phenotype (%),[4],78% and 90%
same,Population Apoptotic (%),[5],100% and 39%
same,Population Fragmented Nuclei (%),[5],9% and 3%
same,Population Healthy Nuclei (%),[5],77% and 89%
same,Population Hoechst High Intensity Objects (%),[5],0%
same,Population Membrane Permeable-Phenotype (%),[5],4% and 1%
same,Population Mitochondria Different-Phenotype (%),[5],7% and 0%
same,Population Normal (%),[5],100%
same,Population Pyknosed Nuclei (%),[5],12% and 7%
same,Population Tubulin-Different-Phenotype (%),[5],56% and 79%
same,Population Apoptotic (%),[6],68% and 78%
same,Population Healthy Nuclei (%),[6],32% and 66%
same,Population Hoechst High Intensity Objects (%),[6],0%
same,Population Membrane Permeable-Phenotype (%),[6],66% and 36%
same,Population Mitochondria Different-Phenotype (%),[6],58% and 52%
same,Population Mitotic Cells (%),[6],31% and 21%
same,Population Normal (%),[6],100% and 99%
same,Population Pyknosed Nuclei (%),[6],51% and 28%
same,Population Tubulin-Different-Phenotype (%),[6],100% and 82%
CN(C)CC#Cc1ccc2[nH]c3c(c2c1)-c1nc(N)ncc1CCC3,Population Apoptotic (%),[1],100% and 38%
same,Population Fragmented Nuclei (%),[1],30% and 13%
same,Population Healthy Nuclei (%),[1],61% and 68%
same,Population Hoechst High Intensity Objects (%),[1],3% and 0%
same,Population Membrane Permeable-Phenotype (%),[1],5% and 1%
same,Population Mitochondria Different-Phenotype (%),[1],2% and 1%
same,Population Normal (%),[1],96% and 99%
same,Population Pyknosed Nuclei (%),[1],7% and 17%
same,Population Tubulin-Different-Phenotype (%),[1],61% and 84%
same,Population Apoptotic (%),[2],50% and 17%
same,Population Healthy Nuclei (%),[2],33% and 56%
same,Population Hoechst High Intensity Objects (%),[2],0%
same,Population Membrane Permeable-Phenotype (%),[2],10% and 5%
same,Population Mitochondria Different-Phenotype (%),[2],0% and 4%
same,Population Mitotic Cells (%),[2],50% and 82%
same,Population Normal (%),[2],100% and 99%
same,Population Tubulin-Different-Phenotype (%),[2],20% and 47%
same,Population Apoptotic (%),[3],75% and 53%
same,Population Fragmented Nuclei (%),[3],30% and 17%
same,Population Healthy Nuclei (%),[3],57% and 58%
same,Population Hoechst High Intensity Objects (%),[3],1% and 0%
same,Population Membrane Permeable-Phenotype (%),[3],0% and 3%
same,Population Mitochondria Different-Phenotype (%),[3],0% and 1%
same,Population Mitotic Cells (%),[3],25% and 46%
same,Population Normal (%),[3],98% and 99%
same,Population Pyknosed Nuclei (%),[3],12% and 23%
same,Population Tubulin-Different-Phenotype (%),[3],58% and 82%
same,Population Apoptotic (%),[4],66% and 24%
same,Population Healthy Nuclei (%),[4],31% and 39%
same,Population Hoechst High Intensity Objects (%),[4],0%
same,Population Membrane Permeable-Phenotype (%),[4],27% and 15%
same,Population Mitochondria Different-Phenotype (%),[4],9% and 4%
same,Population Mitotic Cells (%),[4],33% and 75%
same,Population Normal (%),[4],100% and 99%
same,Population Tubulin-Different-Phenotype (%),[4],45% and 49%
same,Population Apoptotic (%),[5],45% and 69%
same,Population Fragmented Nuclei (%),[5],37% and 13%
same,Population Healthy Nuclei (%),[5],52% and 69%
same,Population Hoechst High Intensity Objects (%),[5],0%
same,Population Membrane Permeable-Phenotype (%),[5],7% and 3%
same,Population Mitochondria Different-Phenotype (%),[5],5% and 0%
same,Population Mitotic Cells (%),[5],54% and 30%
same,Population Normal (%),[5],99% and 100%
same,Population Pyknosed Nuclei (%),[5],11% and 17%
same,Population Tubulin-Different-Phenotype (%),[5],67% and 77%
same,Population Apoptotic (%),[6],50%
same,Population Healthy Nuclei (%),[6],19% and 48%
same,Population Hoechst High Intensity Objects (%),[6],0%
same,Population Membrane Permeable-Phenotype (%),[6],20% and 28%
same,Population Mitochondria Different-Phenotype (%),[6],0% and 2%
same,Population Mitotic Cells (%),[6],50% and 49%
same,Population Normal (%),[6],100% and 99%
same,Population Tubulin-Different-Phenotype (%),[6],20% and 45%
